Results reported in ChEMBL document CHEMBL3739258, “Click-based synthesis of bromotyrosine alkaloid analogs as potential anti-biofilm leads for SAR studies” (Bioorg Med Chem Lett, 2015).
pEC50: −log10 of the molar value.

Tested on: not listed separately
Test: Toxicity in Paracoccus sp. 4M6 assessed as growth inhibition at 100 uM after 15 hrs by Syto61 based-fluorescence analysis relative to control
Details: not given
For `CC1(C)S[C@@H]2[C@H](NC(=O)[C@H](N)c3ccccc3)C(=O)N2[C@H]1C(=O)O` [AMPICILLIN], the Activity was “Toxic”. For `COc1ccc(CCn2cc(C(=O)NCCc3cc(Br)c(O)c(Br)c3)nn2)cc1Br`, the Activity was “Non-toxic”.

Tested on: not listed separately
Test: Toxicity in Pseudoalteromonas ulvae TC14 assessed as effect on viability at 100 uM after 6 hrs by resazurin-staining assay relative to control
Details: not given
In short: (§1)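 Strains grown in VNSS at 20 °C. Bacterial suspension added to VNSS wells containing compound at 100 µM, triplicate, with solvent and untreated controls. OD600 followed hourly for 6 h. Resazurin was then added and fluorescence read after 2 h. Percent viability was calculated as in the Syto 61 adhesion assay.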
For `CC1(C)S[C@@H]2[C@H](NC(=O)[C@H](N)c3ccccc3)C(=O)N2[C@H]1C(=O)O` [AMPICILLIN], the Activity was “Toxic”. With `COc1ccc(CCn2cc(C(=O)NCCc3cc(Br)c(O)c(Br)c3)nn2)cc1Br` the Activity was “Non-toxic”.

Tested on: Pseudoalteromonas ulvae
Test: Antibiofilm activity against Pseudoalteromonas ulvae TC14 assessed as reduction in adhesion after 15 hrs by Syto61 based-fluorescence analysis relative to control
Assay type: functional
Details: TC14, 15 h
In short: (§2)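 Adhesion assay: cells from a 20 °C VNSS stationary-phase culture were resuspended in artificial seawater (OD600 0.2–0.4). They were exposed to a range of compound concentrations in triplicate for 15 h at 20 °C, then washed with 36 g/L NaCl and stained 10 min with 40 µmol/L Syto 61. Fluorescence was read at ex 615/em 670 nm relative to bacteria-only controls. EC50 came from dose-response curve fitting.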
`CC1(C)S[C@@H]2[C@H](NC(=O)[C@H](N)c3ccccc3)C(=O)N2[C@H]1C(=O)O` [AMPICILLIN] showed a pEC50 of 5.03. For `COc1ccc(CCn2cc(C(=O)NCCc3cc(Br)c(O)c(Br)c3)nn2)cc1Br`, the pEC50 was 5.06.

Tested on: not listed separately
Test: Toxicity in Pseudoalteromonas ulvae TC14 assessed as growth inhibition at 100 uM after 15 hrs by Syto61 based-fluorescence analysis relative to control
Details: not given
For `COc1ccc(CCn2cc(C(=O)NCCc3cc(Br)c(O)c(Br)c3)nn2)cc1Br`, the Activity was “Toxic”.

Tested on: Pseudoalteromonas ulvae
Test: Antibiofilm activity against Pseudoalteromonas ulvae TC14 assessed as microbial adhesion at 200 uM after 15 hrs by Syto61 based-fluorescence analysis relative to control
Assay type: functional
Details: not given
In short: (§3)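 Cells grown in VNSS at 20 °C to stationary phase, centrifuged, and resuspended in sterile artificial seawater to OD600 0.2–0.4. Suspension incubated with compound at 200 µM in triplicate for 15 h at 20 °C. Loose cells removed with three washes in 36 g/L NaCl. Attached cells stained 10 min at room temperature with 40 µmol/L Syto 61, then washed and the stain solubilised. Fluorescence read at ex 615/em 670 nm against untreated adhesion-control wells.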
With `COc1ccc(CCn2cc(C(=O)NCCCCNC(=N)N)nn2)cc1Br.O=C(O)C(F)(F)F` the Activity was >75%. With `COc1ccc(Cn2cc(C(=O)NCCN)nn2)cc1Br.O=C(O)C(F)(F)F` the Activity was >75%. In the case of `COc1ccc(Cn2cc(C(=O)NCCCN)nn2)cc1Br.O=C(O)C(F)(F)F`, the Activity was >75%. With `COc1ccc(Cn2cc(C(=O)NCCNC(=N)N)nn2)cc1Br.O=C(O)C(F)(F)F` the Activity was >75%. With `CC1(C)S[C@@H]2[C@H](NC(=O)[C@H](N)c3ccccc3)C(=O)N2[C@H]1C(=O)O` [AMPICILLIN] the Activity was 4.9%. In the case of `COc1ccc(CCn2cc(C(=O)NCCc3cc(Br)c(O)c(Br)c3)nn2)cc1Br`, the Activity was 5.9%.

Tested on: Paracoccus sp.
Test: Antibiofilm activity against Paracoccus sp. 4M6 assessed as microbial adhesion at 200 uM after 15 hrs by Syto61 based-fluorescence analysis relative to control
Assay type: functional
Details: not given
In short: as §3
With `COc1ccc(CCn2cc(C(=O)NCCCCNC(=N)N)nn2)cc1Br.O=C(O)C(F)(F)F` the Activity was >75%. With `COc1ccc(Cn2cc(C(=O)NCCN)nn2)cc1Br.O=C(O)C(F)(F)F` the Activity was >75%. In the case of `COc1ccc(Cn2cc(C(=O)NCCCN)nn2)cc1Br.O=C(O)C(F)(F)F`, the Activity was >75%. With `COc1ccc(Cn2cc(C(=O)NCCNC(=N)N)nn2)cc1Br.O=C(O)C(F)(F)F` the Activity was >75%. Molecule `CC1(C)S[C@@H]2[C@H](NC(=O)[C@H](N)c3ccccc3)C(=O)N2[C@H]1C(=O)O` [AMPICILLIN] has an Activity of 33.9%. Work on `COc1ccc(CCn2cc(C(=O)NCCc3cc(Br)c(O)c(Br)c3)nn2)cc1Br` yielded an Activity of 28.8%.

Tested on: Pseudoalteromonas lipolytica
Test: Antibiofilm activity against Pseudoalteromonas lipolytica TC8 assessed as microbial adhesion at 200 uM after 15 hrs by Syto61 based-fluorescence analysis relative to control
Assay type: functional
Details: not given
In short: as §3
For `COc1ccc(CCn2cc(C(=O)NCCCCNC(=N)N)nn2)cc1Br.O=C(O)C(F)(F)F`, the Activity was >75%. In the case of `COc1ccc(Cn2cc(C(=O)NCCN)nn2)cc1Br.O=C(O)C(F)(F)F`, the Activity was >75%. With `COc1ccc(Cn2cc(C(=O)NCCCN)nn2)cc1Br.O=C(O)C(F)(F)F` the Activity was >75%. With `COc1ccc(Cn2cc(C(=O)NCCNC(=N)N)nn2)cc1Br.O=C(O)C(F)(F)F` the Activity was >75%. `CC1(C)S[C@@H]2[C@H](NC(=O)[C@H](N)c3ccccc3)C(=O)N2[C@H]1C(=O)O` [AMPICILLIN] showed an Activity of 8.9%. For `COc1ccc(CCn2cc(C(=O)NCCc3cc(Br)c(O)c(Br)c3)nn2)cc1Br`, the Activity was 29.7%.

Tested on: not listed separately
Test: Toxicity in Paracoccus sp. 4M6 assessed as effect on viability at 100 uM after 6 hrs by resazurin-staining assay relative to control
Details: not given
In short: as §1
With `CC1(C)S[C@@H]2[C@H](NC(=O)[C@H](N)c3ccccc3)C(=O)N2[C@H]1C(=O)O` [AMPICILLIN] the Activity was “Toxic”. In the case of `COc1ccc(CCn2cc(C(=O)NCCc3cc(Br)c(O)c(Br)c3)nn2)cc1Br`, the Activity was “Non-toxic”.

Tested on: Pseudoalteromonas lipolytica
Test: Antibiofilm activity against Pseudoalteromonas lipolytica TC8 assessed as reduction in adhesion after 15 hrs by Syto61 based-fluorescence analysis relative to control
Assay type: functional
Details: TC8, 15 h
In short: as §2
In the case of `CC1(C)S[C@@H]2[C@H](NC(=O)[C@H](N)c3ccccc3)C(=O)N2[C@H]1C(=O)O` [AMPICILLIN], the pEC50 was 4.75. Molecule `COc1ccc(CCn2cc(C(=O)NCCc3cc(Br)c(O)c(Br)c3)nn2)cc1Br` has a pEC50 of 4.17.

Tested on: not listed separately
Test: Toxicity in Pseudoalteromonas lipolytica TC8 assessed as effect on viability at 100 uM after 6 hrs by resazurin-staining assay relative to control
Details: not given
In short: as §1
With `CC1(C)S[C@@H]2[C@H](NC(=O)[C@H](N)c3ccccc3)C(=O)N2[C@H]1C(=O)O` [AMPICILLIN] the Activity was “Toxic”. With `COc1ccc(CCn2cc(C(=O)NCCc3cc(Br)c(O)c(Br)c3)nn2)cc1Br` the Activity was “Non-toxic”.

Tested on: not listed separately
Test: Toxicity in Pseudoalteromonas lipolytica TC8 assessed as growth inhibition at 100 uM after 15 hrs by Syto61 based-fluorescence analysis relative to control
Details: not given
In the case of `CC1(C)S[C@@H]2[C@H](NC(=O)[C@H](N)c3ccccc3)C(=O)N2[C@H]1C(=O)O` [AMPICILLIN], the Activity was “Toxic”. For `COc1ccc(CCn2cc(C(=O)NCCc3cc(Br)c(O)c(Br)c3)nn2)cc1Br`, the Activity was “Non-toxic”.

Tested on: Paracoccus sp.
Test: Antibiofilm activity against Paracoccus sp. 4M6 assessed as reduction in adhesion after 15 hrs by Syto61 based-fluorescence analysis relative to control
Assay type: functional
Details: Paracoccus sp. (in: a-proteobacteria), 4M6, 15 h
In short: as §2
Work on `CC1(C)S[C@@H]2[C@H](NC(=O)[C@H](N)c3ccccc3)C(=O)N2[C@H]1C(=O)O` [AMPICILLIN] yielded a pEC50 of 3.84. For `COc1ccc(CCn2cc(C(=O)NCCc3cc(Br)c(O)c(Br)c3)nn2)cc1Br`, the pEC50 was 4.39.
